Measurements published in ChEMBL document CHEMBL2146441, “2,6-Disubstituted imidazo[2,1-b][1,3,4]thiadiazoles: search for anticancer agents” (2012).

Tests used:
Type in all cases: functional
A498 = test: Growth inhibition of human A498 cells after 48 hrs by SRB assay; details: A498, 48 h
In short: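 Same 48 h NCI-60 five-dose SRB protocol. Adherent lines were fixed with cold TCA at 10% final; suspension lines such as CCRF-CEM were fixed with 16% final TCA. Stain was 0.4% SRB in 1% acetic acid for 10 min, solubilized in 10 mM Tris base and read at 515 nm. GI50 came from log concentration–growth curves, solving [(Ti−Tz)/(C−Tz)]×100 = 50.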

UACC-257 = test: Growth inhibition of human UACC257 cells after 48 hrs by SRB assay; details: UACC-257, 48 h; for CC50: read-out: LC50 (the source's name)
In short: (§1)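 Adherent NCI-60 lines grown in RPMI 1640 with 5% FBS, seeded at 5000–40,000 cells/well, and preincubated 24 h at 37 °C, 5% CO2. Compound, stocked in DMSO, given either once at 10^-5 M or at five 10-fold dilutions for 48 h. Cells fixed with cold TCA (final 10%), stained with 0.4% SRB, and read at 515 nm. GI50 taken as 50% reduction in net protein increase versus time-zero and control plates.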

BT-549 = test: Cytotoxicity against human BT549 cells assessed as cell growth at 10^-8 M after 48 hrs by SRB assay; details: BT-549, 48 h, read-out: Activity
In short: (§2)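 NCI-60 screen: lines kept in RPMI 1640 with 5% FBS, seeded at 5000–40,000 cells/well by doubling time, preincubated 24 h at 37 °C in 5% CO2. Time-zero plates TCA-fixed at drug addition. DMSO stocks diluted in medium, 48 h exposure. Fixation in cold TCA (final 10% adherent, 16% suspension), 0.4% SRB stain, solubilised in 10 mM Tris base, A515. Percent growth computed against control and time-zero.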

MDA-MB-231 = test: Growth inhibition of human MDA-MB-231 cells after 48 hrs by SRB assay; details: MDA-MB-231, 48 h; in short: as §1
T47D = test: Cytotoxicity against human T47D cells assessed as cell growth at 10^-4 M after 48 hrs by SRB assay; details: read-out: Activity
HCT-15 [1] = test: Growth inhibition of human HCT15 cells after 48 hrs by SRB assay; details: HCT-15, 48 h; for CC50: read-out: LC50 (the source's name); in short: as §1
IGROV-1 = test: Cytotoxicity against human IGROV1 cells assessed as cell growth at 10^-6 M after 48 hrs by SRB assay; details: IGROV-1, 48 h, read-out: Activity
In short: (§3)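 NCI-60 five-dose screen. Cells were grown in RPMI 1640 with 5% FBS and seeded at 5000–40,000 cells/well according to doubling time. They were pre-incubated 24 h at 37 °C in 5% CO₂, and time-zero (Tz) plates were TCA-fixed at drug addition. Five 10-fold dilutions of DMSO stock were applied for 48 h. Read-out was SRB staining, 515 nm absorbance, with percent growth calculated versus Tz and untreated control.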

SR [2] = test: Cytotoxicity against human SR cells assessed as cell growth at 10^-8 M after 48 hrs by SRB assay; details: read-out: Activity
[3] = Cytotoxicity against human […] cells assessed as cell growth at 10^-5 M after 48 hrs by SRB assay; details: RPMI8266, 48 h, read-out: Activity
SN12C = test: Cytotoxicity against human SN12C cells assessed as cell growth at 10^-4 M after 48 hrs by SRB assay; details: read-out: Activity
ACHN = test: Cytotoxicity against human ACHN cells assessed as cell growth at 10^-5 M after 48 hrs by SRB assay; details: read-out: Activity; in short: as §2
HL-60 = test: Cytotoxicity against human HL60 cells assessed as cell growth at 10^-7 M after 48 hrs by SRB assay; details: HL-60, 48 h, read-out: Activity; in short: as §3
M14 = test: Growth inhibition of human M14 cells after 48 hrs by SRB assay; details: M14, 48 h; in short: as §1
COLO = test: Cytotoxicity against human COLO […] cells assessed as cell growth at 10^-6 M after 48 hrs by SRB assay; details: read-out: Activity; in short: as §2
MDA-MB-468 = test: Cytotoxicity against human MDA-MB-468 cells assessed as cell growth at 10^-8 M after 48 hrs by SRB assay; details: MDA-MB-468, 48 h, read-out: Activity
NCI-H460 = test: Cytotoxicity against human NCI-H460 cells assessed as cell growth at 10^-7 M after 48 hrs by SRB assay; details: NCI-H460, 48 h, read-out: Activity
Malme-3M = test: Cytotoxicity against human MALME-3M cells assessed as cell growth at 10^-5 M after 48 hrs by SRB assay; details: read-out: Activity
[4] = Growth inhibition of human […] cells after 48 hrs by SRB assay
In short: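 Leukemia suspension lines grown in RPMI 1640 with 5% FBS, seeded at 5000–40,000 cells/well, and preincubated 24 h at 37 °C, 5% CO2. Compound, stocked in DMSO, given either once at 10^-5 M or at five 10-fold dilutions for 48 h. Settled cells fixed with 80% TCA (final 16%), stained with SRB, and read at 515 nm. GI50 calculated against time-zero and control growth.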

SK-MEL-2 = test: Cytotoxicity against human SK-MEL-2 cells assessed as cell growth at 10^-8 M after 48 hrs by SRB assay; details: SK-MEL-2, 48 h, read-out: Activity
HCT-15 [5] = test: Cytotoxicity against human HCT15 cells assessed as cell growth at 10^-4 M after 48 hrs by SRB assay; details: HCT-15, 48 h, read-out: Activity; in short: as §3
SR [6] = test: Cytotoxicity against human SR cells assessed as cell growth at 10^-4 M after 48 hrs by SRB assay; details: read-out: Activity
SNB-75 = test: Growth inhibition of human SNB75 cells after 48 hrs by SRB assay; details: SNB-75, 48 h; in short: as §1
HOP-62 = test: Cytotoxicity against human HOP62 cells assessed as cell growth at 10^-6 M after 48 hrs by SRB assay; details: HOP-62, 48 h, read-out: Activity; in short: as §3
UACC-62 = test: Cytotoxicity against human UACC62 cells assessed as cell growth at 10^-6 M after 48 hrs by SRB assay; details: UACC-62, 48 h, read-out: Activity
[7] = Cytotoxicity against human […] cells assessed as cell growth at 10^-8 M after 48 hrs by SRB assay; details: 48 h, read-out: Activity
OVCAR-8 = test: Growth inhibition of human OVCAR8 cells after 48 hrs by SRB assay; details: OVCAR-8, 48 h; for CC50: read-out: LC50 (the source's name); in short: as §1
EKVX = test: Cytotoxicity against human EKVX cells assessed as cell growth at 10^-8 M after 48 hrs by SRB assay; details: read-out: Activity; in short: as §2

COc1ccc(-c2nn3cc(-c4cccc(N)c4)nc3s2)cc1
GI50 (A498): 1.11 µM | LC50 (concentration giving 50% net cell kill) (A498): 45.2 µM | TGI (A498): 5.73 µM | GI50 (UACC-257): 17.3 µM | TGI (UACC-257): > 100 µM | CC50 (UACC-257): > 100 µM | growth at 0.01 µM (BT-549): 102% | GI50 (MDA-MB-231): 1.58 µM | LC50 (concentration killing 50% of cells present at time zero) (MDA-MB-231): > 100 µM | TGI (MDA-MB-231): 13.2 µM | growth at 100 µM (T47D): -14% | GI50 (HCT-15 [1]): 5.26 µM | TGI (HCT-15 [1]): > 100 µM | CC50 (HCT-15 [1]): > 100 µM | growth at 1 µM (IGROV-1): 72% | growth at 0.01 µM (SR [2]): 103% | growth at 10 µM [3]: 6% | growth at 100 µM (SN12C): 4% | growth at 10 µM (ACHN): 27% | growth at 0.1 µM (HL-60): 95% | GI50 (M14): 5.48 µM | LC50 (concentration killing 50% of cells) (M14): 90.1 µM | TGI (M14): 24.5 µM | growth at 1 µM (COLO): 94% | growth at 0.01 µM (MDA-MB-468): 94% | growth at 0.1 µM (NCI-H460): 92% | growth at 10 µM (Malme-3M): -16% | GI50 [4]: 1.28 µM | LC50 [4]: > 100 µM | TGI [4]: 26.7 µM | growth at 0.01 µM (SK-MEL-2): 93% | growth at 100 µM (HCT-15 [5]): 1% | growth at 100 µM (SR [6]): 23% | GI50 (SNB-75): 1.07 µM | TGI (SNB-75): 4.87 µM | CC50 (SNB-75; read-out: LC50 (the source's name)): > 100 µM | growth at 1 µM (HOP-62): 84% | growth at 1 µM (UACC-62): 71% | growth at 0.01 µM [7]: 96% | GI50 (OVCAR-8): 4.97 µM | TGI (OVCAR-8): 23 µM | CC50 (OVCAR-8): 89.9 µM | growth at 0.01 µM (EKVX): 81%

COc1ccc(-c2nn3cc(-c4ccc(O)cc4O)nc3s2)cc1
GI50 (A498): 0.365 µM | LC50 (concentration giving 50% net cell kill) (A498): > 100 µM | TGI (A498): 2.56 µM | GI50 (UACC-257): 4.98 µM | TGI (UACC-257): 76.4 µM | CC50 (UACC-257): > 100 µM | growth at 0.01 µM (BT-549): 94% | GI50 (MDA-MB-231): 1.37 µM | TGI (MDA-MB-231): 3.57 µM | growth at 100 µM (T47D): -20% | GI50 (HCT-15 [1]): 5.13 µM | TGI (HCT-15 [1]): > 100 µM | CC50 (HCT-15 [1]): > 100 µM | growth at 1 µM (IGROV-1): 72% | growth at 0.01 µM (SR [2]): 89% | growth at 10 µM [3]: 10% | growth at 100 µM (SN12C): 2% | growth at 10 µM (ACHN): 9% | growth at 0.1 µM (HL-60): 92% | GI50 (M14): 3.68 µM | LC50 (concentration killing 50% of cells) (M14): > 100 µM | TGI (M14): 18.1 µM | growth at 1 µM (COLO): 100% | growth at 0.01 µM (MDA-MB-468): 96% | growth at 0.1 µM (NCI-H460): 101% | growth at 10 µM (Malme-3M): -30% | GI50 [4]: 2.08 µM | LC50 [4]: > 100 µM | TGI [4]: > 100 µM | growth at 0.01 µM (SK-MEL-2): 93% | growth at 100 µM (HCT-15 [5]): 4% | growth at 100 µM (SR [6]): -35% | GI50 (SNB-75): 0.331 µM | TGI (SNB-75): 2.17 µM | growth at 1 µM (HOP-62): 81% | growth at 1 µM (UACC-62): 81% | growth at 0.01 µM [7]: 100% | GI50 (OVCAR-8): 2.63 µM | TGI (OVCAR-8): > 100 µM | CC50 (OVCAR-8): > 100 µM | growth at 0.01 µM (EKVX): 103%
